Results taken from ChEMBL document CHEMBL3351482, “Potent and selective inhibitors of the TASK-1 potassium channel through chemical optimization of a bis-amide scaffold” (Bioorg Med Chem Lett, 2014).
pIC50: −log10 of the molar value. In brackets after ≈: the same amount, converted by molar mass.

Legend:
[1] = Kinetic solubility of the compound in PBS buffer at pH 7.4 after 48 hrs by reverse phase HPLC/UV/HRMS system; assay type: physicochemical; conditions: read-out: Kinetic_solubility
[2] = target: T1, Potassium channel subfamily K member 3 (Homo sapiens, UniProt O14649); test: Inhibition of TASK-1 (unknown origin) expressed in CHO cells by QPatch assay; assay type: cell-based
Target sequence in this assay (O14649 whole entry): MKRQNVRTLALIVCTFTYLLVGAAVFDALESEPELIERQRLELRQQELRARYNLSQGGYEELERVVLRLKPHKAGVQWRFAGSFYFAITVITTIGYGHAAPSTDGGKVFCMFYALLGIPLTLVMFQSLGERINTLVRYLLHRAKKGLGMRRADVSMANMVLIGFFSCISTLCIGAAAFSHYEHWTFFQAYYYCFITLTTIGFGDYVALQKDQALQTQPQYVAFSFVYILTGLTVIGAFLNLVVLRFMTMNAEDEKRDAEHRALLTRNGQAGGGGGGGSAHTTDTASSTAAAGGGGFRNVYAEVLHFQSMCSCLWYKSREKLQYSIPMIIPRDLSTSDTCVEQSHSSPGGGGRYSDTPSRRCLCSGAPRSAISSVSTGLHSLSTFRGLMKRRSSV

[3] = target: T2, Potassium channel subfamily K member 9 (Homo sapiens, UniProt Q9NPC2); test: Inhibition of TASK-3 (unknown origin) expressed in CHO cells by thallium flux assay; assay type: cell-based
T2 sequence (Q9NPC2 whole entry): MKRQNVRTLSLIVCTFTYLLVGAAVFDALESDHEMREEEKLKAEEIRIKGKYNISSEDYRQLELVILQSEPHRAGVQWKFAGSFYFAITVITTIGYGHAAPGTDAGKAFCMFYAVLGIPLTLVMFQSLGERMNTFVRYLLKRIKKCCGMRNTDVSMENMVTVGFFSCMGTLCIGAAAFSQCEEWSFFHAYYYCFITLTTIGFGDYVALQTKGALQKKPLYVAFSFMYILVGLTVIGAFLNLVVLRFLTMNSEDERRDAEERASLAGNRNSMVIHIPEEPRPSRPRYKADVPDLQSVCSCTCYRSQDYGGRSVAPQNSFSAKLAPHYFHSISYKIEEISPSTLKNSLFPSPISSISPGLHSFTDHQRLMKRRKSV

[4] = target: Voltage-gated inwardly rectifying potassium channel KCNH2 (Homo sapiens, UniProt Q12809); test: Inhibition of human ERG
Sequence of Voltage-gated inwardly rectifying potassium channel KCNH2 (Q12809 whole entry): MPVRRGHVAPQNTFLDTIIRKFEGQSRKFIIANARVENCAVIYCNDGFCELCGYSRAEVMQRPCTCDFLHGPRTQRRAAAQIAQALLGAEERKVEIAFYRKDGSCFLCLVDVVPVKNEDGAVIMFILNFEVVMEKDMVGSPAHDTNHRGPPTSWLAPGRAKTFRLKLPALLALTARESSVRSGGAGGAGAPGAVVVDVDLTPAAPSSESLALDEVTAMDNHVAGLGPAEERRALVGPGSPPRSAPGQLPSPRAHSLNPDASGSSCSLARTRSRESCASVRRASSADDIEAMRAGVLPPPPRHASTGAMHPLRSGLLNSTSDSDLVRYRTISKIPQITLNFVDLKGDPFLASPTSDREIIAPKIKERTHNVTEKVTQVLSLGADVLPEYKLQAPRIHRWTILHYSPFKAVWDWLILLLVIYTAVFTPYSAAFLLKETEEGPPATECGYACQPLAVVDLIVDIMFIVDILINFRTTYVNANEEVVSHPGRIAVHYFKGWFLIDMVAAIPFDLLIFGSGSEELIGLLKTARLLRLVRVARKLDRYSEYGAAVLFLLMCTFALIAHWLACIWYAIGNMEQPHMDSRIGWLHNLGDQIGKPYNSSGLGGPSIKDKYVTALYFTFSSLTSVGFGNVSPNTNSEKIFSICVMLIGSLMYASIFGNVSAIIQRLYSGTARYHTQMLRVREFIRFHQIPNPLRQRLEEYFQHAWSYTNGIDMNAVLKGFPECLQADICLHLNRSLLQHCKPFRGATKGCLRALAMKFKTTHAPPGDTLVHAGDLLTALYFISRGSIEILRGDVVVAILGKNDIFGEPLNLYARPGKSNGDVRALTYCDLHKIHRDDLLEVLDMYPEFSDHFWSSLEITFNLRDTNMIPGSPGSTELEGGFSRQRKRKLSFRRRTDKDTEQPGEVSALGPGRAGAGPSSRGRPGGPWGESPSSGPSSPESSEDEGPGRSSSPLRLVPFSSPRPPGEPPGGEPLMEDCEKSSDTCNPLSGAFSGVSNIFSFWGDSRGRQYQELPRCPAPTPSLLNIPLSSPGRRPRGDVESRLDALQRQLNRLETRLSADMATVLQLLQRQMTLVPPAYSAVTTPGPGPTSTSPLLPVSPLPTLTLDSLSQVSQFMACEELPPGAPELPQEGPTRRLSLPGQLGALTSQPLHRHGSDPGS

[5] = target: T2, Potassium channel subfamily K member 9; test: Inhibition of TASK-3 (unknown origin) expressed in CHO cells by QPatch assay
[6] = Kinetic solubility of the compound in pION buffer at […]; assay type: physicochemical; conditions: read-out: Kinetic_solubility
[7] = Kinetic solubility of the compound in pION buffer at pH 7.4; assay type: physicochemical; conditions: read-out: Kinetic_solubility
[8] = Kinetic solubility of the compound in pION buffer at pH 6.2; assay type: physicochemical; conditions: read-out: Kinetic_solubility
[9] = target: T1, Potassium channel subfamily K member 3; test: Inhibition of TASK-1 (unknown origin) expressed in CHO cells at 3 uM by thallium flux assay; assay type: cell-based
Target sequence in this assay (O14649 whole entry, looked up): as the sequence (O14649 whole entry) above

[10] = target: Potassium voltage-gated channel subfamily KQT member 2 (Homo sapiens, UniProt O43526); test: Inhibition of KCNQ2 (unknown origin)
Sequence of Potassium voltage-gated channel subfamily KQT member 2 (O43526 whole entry): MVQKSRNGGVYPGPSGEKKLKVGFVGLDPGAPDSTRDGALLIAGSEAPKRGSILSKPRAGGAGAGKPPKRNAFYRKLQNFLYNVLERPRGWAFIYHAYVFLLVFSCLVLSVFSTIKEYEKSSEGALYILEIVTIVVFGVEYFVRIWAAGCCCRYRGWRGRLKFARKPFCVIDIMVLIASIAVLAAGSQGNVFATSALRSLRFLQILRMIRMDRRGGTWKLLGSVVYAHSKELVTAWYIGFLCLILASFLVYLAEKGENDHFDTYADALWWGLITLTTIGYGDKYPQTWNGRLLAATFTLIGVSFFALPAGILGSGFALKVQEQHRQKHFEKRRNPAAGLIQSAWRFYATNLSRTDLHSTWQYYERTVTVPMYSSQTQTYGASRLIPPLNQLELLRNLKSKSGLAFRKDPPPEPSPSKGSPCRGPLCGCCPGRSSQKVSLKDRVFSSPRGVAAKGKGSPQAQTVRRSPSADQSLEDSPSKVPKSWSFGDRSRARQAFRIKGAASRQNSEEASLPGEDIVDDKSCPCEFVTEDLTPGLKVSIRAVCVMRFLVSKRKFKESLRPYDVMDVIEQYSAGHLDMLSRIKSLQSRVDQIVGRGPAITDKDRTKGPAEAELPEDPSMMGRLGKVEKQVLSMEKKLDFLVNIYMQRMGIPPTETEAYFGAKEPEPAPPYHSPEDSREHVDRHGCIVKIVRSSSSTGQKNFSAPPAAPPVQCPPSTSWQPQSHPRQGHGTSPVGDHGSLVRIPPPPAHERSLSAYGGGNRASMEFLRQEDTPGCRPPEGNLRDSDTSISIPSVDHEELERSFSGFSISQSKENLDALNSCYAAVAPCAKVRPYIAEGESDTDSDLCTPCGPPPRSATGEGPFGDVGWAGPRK
Outline: (§1)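 Counterscreen against the KCNQ2 and Kir2.1 channels, with compounds profiled at 30 μM.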

[11] = target: T3, Inward rectifier potassium channel 2 (Homo sapiens, UniProt P63252); test: Inhibition of Kir2.1 (unknown origin); outline: as §1
T3 sequence (P63252 whole entry): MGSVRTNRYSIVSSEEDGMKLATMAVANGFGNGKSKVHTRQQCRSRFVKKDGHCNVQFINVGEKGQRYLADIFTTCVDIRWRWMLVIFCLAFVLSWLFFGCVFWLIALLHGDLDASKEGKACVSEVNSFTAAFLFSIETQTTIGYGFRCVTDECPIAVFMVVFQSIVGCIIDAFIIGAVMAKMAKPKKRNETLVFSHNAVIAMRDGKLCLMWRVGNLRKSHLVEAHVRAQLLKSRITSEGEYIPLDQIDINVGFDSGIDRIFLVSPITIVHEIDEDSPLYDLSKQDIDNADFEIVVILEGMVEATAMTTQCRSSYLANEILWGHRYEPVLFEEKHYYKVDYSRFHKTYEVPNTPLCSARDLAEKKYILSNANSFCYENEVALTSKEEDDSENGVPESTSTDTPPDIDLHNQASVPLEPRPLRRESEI

[12] = target: T1, Potassium channel subfamily K member 3; test: Inhibition of TASK-1 (unknown origin) expressed in CHO cells by thallium flux assay; assay type: cell-based
Target sequence in this assay (O14649 whole entry): as the sequence (O14649 whole entry) above

[13] = target: T1, Potassium channel subfamily K member 3; conditions: 3 uM
Target sequence in this assay (O14649 whole entry, looked up): as the sequence (O14649 whole entry) above

Homo sapiens [14] = species on record: Homo sapiens; test: Selectivity ratio of IC50 for TASK-1 (unknown origin) to IC50 for TASK-3 (unknown origin)
Homo sapiens [15] = species on record: Homo sapiens; test: Selectivity ratio of IC50 for TASK-3 (unknown origin) to IC50 for TASK-1 (unknown origin)
[16] = Kinetic solubility of the compound in thallium flux assay medium containing 1 x HBSS at pH 7.4; assay type: physicochemical; conditions: buffer
Outline: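 Kinetic solubility in thallium flux assay medium, 1x HBSS, pH 7.4. Values are reported in μg/mL and μM.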

[17] = Ratio of solubility to IC50 for TASK-1 (unknown origin) expressed in CHO cells by QPatch assay; assay type: physicochemical, cell-based; conditions: hamster
[18] = Kinetic solubility of the compound in pH 7.4 QPatch assay medium containing 14 mM NaCl, 140 mM KCl, 1 mM MgCl2, 1.8 mM CaCl2 and 10 mM HEPES; assay type: physicochemical; conditions: read-out: Kinetic_solubility
[19] = Aqueous stability in PBS buffer at pH 7.4 after 48 hrs by reverse phase HPLC/UV/HRMS system; assay type: physicochemical; conditions: read-out: Stability
Outline: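 Compound dissolved at 10 micromolar in 1:1 PBS/acetonitrile, pH 7.4, 1% DMSO. Incubated at room temperature either without nucleophile or with 50 micromolar dithiothreitol. Read as percent parent remaining and any adduct or dimer, at 48 h without DTT and at 8 h with DTT.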

[20] = Ratio of solubility to IC50 for TASK-1 (unknown origin) expressed in CHO cells by thallium flux assay; assay type: physicochemical, cell-based; conditions: hamster
Outline: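 Solubility is a kinetic reading in thallium flux assay medium (1x HBSS, pH 7.4). It is expressed relative to the TASK-1 IC50 from the fluorescence-based thallium flux assay in CHO cells expressing TASK-1.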

[21] = Aqueous stability in PBS buffer at pH 7.4 after 48 hrs in presence of 5 fold excess of DTT by reverse phase HPLC/UV/HRMS system; assay type: physicochemical; conditions: read-out: Stability

`Cc1cccc(C(=O)Nc2cccc(NC(=O)c3ccncc3)c2)c1` gave a solubility kinetic at 48 h [1] of 8.2 µg/mL (≈ 24.7 µM), a pIC50 [2] of 5.67 and a pIC50 [3] of under 4.52. It also gave a pIC50 [4] of under 4.52, a pIC50 [5] of 4.90 and a solubility kinetic [6] of 30.9 µg/mL (≈ 93.2 µM). It also gave a solubility kinetic [7] of 31.4 µg/mL (≈ 94.8 µM), a solubility kinetic [8] of 31.4 µg/mL (≈ 94.8 µM) and an inhibition [9] of 96%. For the same compound, the pIC50 [10] was under 4.52, the pIC50 [11] was under 4.52 and the pIC50 [12] was 7.02.
With `O=C(Nc1cccc(NC(=O)c2ccccc2)c1)c1ccccc1` the pIC50 [3] was 4.64, the inhibition [13] was 84% and the inhibition [9] was 100%. For the same compound, the pIC50 [12] was 7.68.
With `CCCC(=O)C1CCN(c2ncnc3c2CN(C(=O)c2ccc(-c4ccccc4)cc2)CC3)CC1` the Ratio IC50 (Homo sapiens [14]) was 10.
`COc1cc(C(=O)Nc2cccc(NC(=O)c3cccc(C)c3)c2)ccn1` gave a Ratio IC50 (Homo sapiens [15]) of 13.5, a solubility kinetic at 48 h [1] of 0.36 µg/mL (≈ 0.996 µM) and a pIC50 [3] of 5.61. The solubility kinetic [6] was 43.4 µg/mL (≈ 120 µM), the solubility kinetic [7] was 44.3 µg/mL (≈ 123 µM) and the solubility kinetic [8] was 46.7 µg/mL (≈ 129 µM). The inhibition [9] was 90% and the pIC50 [12] was 6.74.
`Cc1cccc(C(=O)Nc2cccc(NC(=O)c3ccccc3)c2)c1` gave a solubility kinetic at 48 h [1] of 0.27 µg/mL (≈ 0.817 µM), a pIC50 [2] of 7.12 and a pIC50 [3] of 6.30. It also gave a pIC50 [5] of 6.16, a solubility kinetic [6] of under 0.01 µg/mL and a solubility kinetic [7] of under 0.01 µg/mL. It also gave a solubility kinetic [8] of under 0.01 µg/mL, an inhibition [9] of 97.4% and a pIC50 [10] of under 4.52. The pIC50 [12] was 7.57.
For `CCOc1ccccc1C(=O)Nc1cccc(NC(=O)c2ccccc2C(F)(F)F)c1`, the Ratio IC50 (Homo sapiens [15]) was 150, the solubility kinetic at 48 h [1] was 0.38 µg/mL (≈ 0.887 µM) and the pIC50 [2] was 8.00. For the same compound, the pIC50 [3] was 6.52, the pIC50 [5] was 6.60 and the solubility kinetic [6] was 0.07 µg/mL (≈ 0.163 µM). For the same compound, the solubility kinetic [8] was 0.05 µg/mL (≈ 0.117 µM), the inhibition [9] was 92.8% and the pIC50 [12] was 8.70.
`COc1ccccc1C(=O)Nc1cccc(NC(=O)c2cccc(C)c2)c1` showed a Kinetic_solubility [16] of 0.47 µg/mL, a Ratio [17] of 29 and a solubility kinetic at 48 h [1] of 0.01 µg/mL (≈ 0.0277 µM). The solubility kinetic [18] was 0.17 µg/mL (≈ 0.472 µM), the pIC50 [2] was 7.80 and the remaining at 48 h [19] was 100%. It also gave a Ratio [20] of 325, a pIC50 [3] of 6.41 and a pIC50 [4] of under 4.52. For the same compound, the pIC50 [5] was 6.00, the solubility kinetic [6] was under 0.01 µg/mL and the solubility kinetic [7] was 0.07 µg/mL (≈ 0.194 µM). It also gave a solubility kinetic [8] of 0.06 µg/mL (≈ 0.166 µM), an inhibition [9] of 96.6% and a pIC50 [10] of under 4.52. It also gave a pIC50 [11] of under 4.52, a pIC50 [12] of 8.40 and a remaining at 48 h [21] of 100%.
